Where a SMILES comes first, the peptide text is derived from it. Bridges are numbered along the chain shown (N, C = ends). [ ]: non-standard residue; d: D form. Oic = O=C(O)[C@@H]1C[C@@H]2CCCC[C@@H]2N1; Hyp = O=C(O)[C@@H]1C[C@@H](O)CN1; dTic = O=C(O)[C@H]1Cc2ccccc2CN1
How the values were obtained:
[1] = target: T1, B2 bradykinin receptor (Cavia porcellus, UniProt O70526); assay: Binding affinity against [3H]bradykinin binding to bradykinin receptor B2 in guinea pig ileal membrane; type: cell membranes
T1 sequence (O70526 whole entry): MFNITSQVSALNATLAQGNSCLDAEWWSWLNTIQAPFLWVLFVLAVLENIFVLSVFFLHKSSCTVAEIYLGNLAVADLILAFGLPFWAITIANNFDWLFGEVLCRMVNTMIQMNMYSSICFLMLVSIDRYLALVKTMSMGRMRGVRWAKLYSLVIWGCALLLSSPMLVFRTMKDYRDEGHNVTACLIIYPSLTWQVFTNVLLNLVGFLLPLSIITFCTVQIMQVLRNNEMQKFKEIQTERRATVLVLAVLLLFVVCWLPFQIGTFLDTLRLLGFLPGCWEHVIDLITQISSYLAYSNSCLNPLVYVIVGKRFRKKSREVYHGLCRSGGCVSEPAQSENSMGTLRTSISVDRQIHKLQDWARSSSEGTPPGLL
Procedure, shortened: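 Competition binding against [³H]bradykinin on guinea pig ileal membrane preparations, with affinity given as Ki following a previously described method. The ileum expresses only B2 receptors.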

[2] = target: T1, B2 bradykinin receptor; assay: Antagonism against bradykinin receptor B2 in guinea pig ileal tissue; type: functional; details: read-out: pA2 (converted)
Procedure, shortened: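 Functional antagonism recorded as pA2 in isolated guinea pig ileal tissue, a preparation that expresses only B2 receptors. The procedure follows conventional, previously reported methods.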

Structure (SMILES) | Ki [1] [nM] | Kb [2] [nM]
CN(CC(=O)N(C)[C@@H](Cc1ccccc1)C(=O)N[C@@H](CO)C(=O)N1Cc2ccccc2C[C@@H]1C(=O)N1C2CCCCC2C[C@H]1C(=O)N[C@@H](CCCN=C(N)N)C(=O)O)C(=O)[C@@H]1C[C@H](O)CN1C(=O)[C@@H]1CCCN1C(=O)[C@H](CCCN=C(N)N)NC(=O)[C@H](N)CCCN=C(N)N (some centres not stated) | 1690 | –
N=C(N)NCCC[C@@H](N)C(=O)N[C@@H](CCCNC(=N)N)C(=O)N[C@H]1CSSC[C@@H](C(=O)N[C@@H](CO)C(=O)N2Cc3ccccc3C[C@@H]2C(=O)N2[C@H](C(=O)N[C@@H](CCCNC(=N)N)C(=O)O)C[C@@H]3CCCC[C@@H]32)NC(=O)CNC(=O)[C@@H]2CCCN2C1=O (H-[dR]RCPGCS[dTic][Oic]R-OH; disulfide 3-6) | – | 240
CC(NC(=O)[C@@H]1C[C@H](O)CN1C(=O)[C@@H]1CCCN1C(=O)[C@H](CCCN=C(N)N)NC(=O)[C@H](N)CCCN=C(N)N)C(=O)N[C@@H](Cc1ccccc1)C(=O)N[C@@H](CO)C(=O)N1Cc2ccccc2C[C@@H]1C(=O)N1C2CCCCC2C[C@H]1C(=O)N[C@@H](CCCN=C(N)N)C(=O)O (some centres not stated) | 82.3 | –
CN(CC(=O)N[C@@H](Cc1ccccc1)C(=O)N[C@@H](CO)C(=O)N1Cc2ccccc2C[C@@H]1C(=O)N1C2CCCCC2C[C@H]1C(=O)N[C@@H](CCCN=C(N)N)C(=O)O)C(=O)[C@@H]1C[C@H](O)CN1C(=O)[C@@H]1CCCN1C(=O)[C@H](CCCN=C(N)N)NC(=O)[C@H](N)CCCN=C(N)N (some centres not stated) | 30.8 | –
CC(NC(=O)[C@@H]1C[C@H](O)CN1C(=O)[C@@H]1CCCN1C(=O)[C@H](CCCN=C(N)N)NC(=O)[C@H](N)CCCN=C(N)N)C(=O)N[C@@](C)(Cc1ccccc1)C(=O)N[C@@H](CO)C(=O)N1Cc2ccccc2C[C@@H]1C(=O)N1C2CCCCC2C[C@H]1C(=O)N[C@@H](CCCN=C(N)N)C(=O)O (some centres not stated) | 3030 | –
NC(N)=NCCC[C@@H](N)C(=O)N[C@@H](CCCN=C(N)N)C(=O)N[C@H]1CSSC[C@@H](C(=O)N2Cc3ccccc3C[C@@H]2C(=O)N2[C@H](C(=O)N[C@@H](CCCN=C(N)N)C(=O)O)C[C@@H]3CCCC[C@@H]32)NC(=O)[C@H](Cc2ccccc2)NC(=O)CNC(=O)[C@@H]2CCCN2C1=O (H-[dR]RCPGFC[dTic][Oic]R-OH; disulfide 3-7) | – | 501

Further lines, results first:

Ki [1] [nM] | Kb [2] [nM] | Structure (SMILES)
26.5 | 2510 | CN(C(=O)CNC(=O)[C@@H]1C[C@H](O)CN1C(=O)[C@@H]1CCCN1C(=O)[C@H](CCCN=C(N)N)NC(=O)[C@H](N)CCCN=C(N)N)[C@@H](Cc1ccccc1)C(=O)N[C@@H](CO)C(=O)N1Cc2ccccc2C[C@@H]1C(=O)N1C2CCCCC2C[C@H]1C(=O)N[C@@H](CCCN=C(N)N)C(=O)O (some centres not stated)
0.54 | 12.6 | C[C@@](Cc1ccccc1)(NC(=O)CNC(=O)[C@@H]1C[C@H](O)CN1C(=O)[C@@H]1CCCN1C(=O)[C@H](CCCN=C(N)N)NC(=O)[C@H](N)CCCN=C(N)N)C(=O)N[C@@H](CO)C(=O)N1Cc2ccccc2C[C@@H]1C(=O)N1C2CCCCC2C[C@H]1C(=O)N[C@@H](CCCN=C(N)N)C(=O)O (some centres not stated)
0.08 | 1.51 | NC(N)=NCCC[C@@H](N)C(=O)N[C@@H](CCCN=C(N)N)C(=O)N1CCC[C@H]1C(=O)N1C[C@H](O)C[C@H]1C(=O)NCC(=O)N[C@@H](Cc1ccccc1)C(=O)N[C@@H](CO)C(=O)N1Cc2ccccc2C[C@@H]1C(=O)N1[C@H](C(=O)N[C@@H](CCCN=C(N)N)C(=O)O)C[C@@H]2CCCC[C@@H]21 (H-[dR]RP[Hyp]GFS[dTic][Oic]R-OH)

Reference: ChEMBL document CHEMBL1126783, “Design of potent, cyclic peptide bradykinin receptor antagonists from conformationally constrained linear peptides” (J Med Chem, 1993)
